ChEMBL document CHEMBL3992510, “Urea Derivatives of 2-Aryl-benzothiazol-5-amines: A New Class of Potential Drugs for Human African Trypanosomiasis” (J Med Chem, 2017)

What was measured:
[1] = test system: Trypanosoma brucei brucei; test: Antitrypanosomal activity against Trypanosoma brucei brucei BF427 assessed as growth inhibition measured after 48 hrs by Alamar blue assay; assay type: functional; settings: BF427, 48 h
Method in brief: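 Bloodstream-form parasites in HMI-9 medium are exposed to serial compound dilutions in triplicate. Viability is read with Alamar Blue at 48 h. EC50 and EC90 come from nonlinear regression. Pentamidine isethionate is the control.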

[2] = Stability in human liver microsomes assessed as compound remaining at 1.5 uM in presence of NADPH measured after 60 mins by liquid chromatography/tandem mass spectrometric analysis; assay type: ADME, microsome; settings: read-out: Stability
Method in brief: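 Pooled liver microsomes (0.5 mg/mL) are preincubated 5 min at 37 °C in 0.16 M KH2PO4 with 1 mM NADPH, then test compound is added at 1.5 μM. Aliquots are quenched with 4 volumes of acetonitrile at 0, 5, 10, 15, 30 and 60 min and analyzed by LC-MS/MS. Percent remaining at 5 or 60 min is given when t1/2 is outside the 5–60 min range. Controls: testosterone, dextromethorphan.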

Liver [3] = test: Half life in mouse liver microsomes at 1.5 uM in presence of NADPH by liquid chromatography/tandem mass spectrometric analysis; assay type: ADME, microsome
[4] = Stability in mouse liver microsomes assessed as compound remaining at 1.5 uM in presence of NADPH measured after 5 mins by liquid chromatography/tandem mass spectrometric analysis; assay type: ADME, microsome; settings: read-out: Stability
[5] = Selectivity index, ratio of EC50 for human HepG2 cells to EC50 for Trypanosoma brucei brucei BF427; assay type: toxicity; settings: read-out: Ratio EC50
HepG2 = test: Cytotoxicity against human HepG2 cells assessed as growth inhibition after 48 hrs by Alamar blue assay; assay type: cell-based; settings: for EC50: Homo sapiens, HepG2, 48 h; for EC90: human, hepg2, 48 h
Method in brief: (§1)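 CRL-8155 lymphoblasts or HepG2 hepatocellular carcinoma cells are exposed 48 h to serial compound dilutions in quadruplicate. Growth is read with Alamar Blue, and 50% and 90% inhibitory concentrations come from nonlinear regression. Quinacrine is the control.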

[6] = Selectivity index, ratio of EC50 for human CRL8155 cells to EC50 for Trypanosoma brucei brucei BF427; assay type: toxicity; settings: read-out: Ratio EC50
[7] = Cytotoxicity against human CRL8155 cells assessed as growth inhibition after 48 hrs by Alamar blue assay; assay type: cell-based; settings: for EC50: Homo sapiens, CRL8155, 48 h; for EC90: human, crl8155, 48 h; method in brief: as §1
Liver [8] = test: Half life in human liver microsomes at 1.5 uM in presence of NADPH by liquid chromatography/tandem mass spectrometric analysis; assay type: ADME, microsome
[9] = Ratio of drug level in brain to plasma in mouse at 5 mg/kg, ip administered as single dose measured at 1 hr post dose by liquid chromatography/tandem mass spectrometric analysis; assay type: ADME, organism-based
Method in brief: (§2)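 Single ip dose of 5 mg/kg in 5% DMSO/7% Tween 80/3% EtOH in 0.9% saline, three mice per compound (six for one compound). At 1 h, plasma is separated by centrifugation and brain homogenized in acetonitrile. Both are quantified by LC-MS/MS, with brain corrected for 3% v/w blood. Brain/plasma ratio is reported as mean ± SEM.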

[10] = Drug level in mouse brain at 5 mg/kg, ip administered as single dose measured at 1 hr post dose by liquid chromatography/tandem mass spectrometric analysis; assay type: ADME, organism-based; settings: read-out: Drug uptake; method in brief: as §2
[11] = Drug level in mouse plasma at 5 mg/kg, ip administered as single dose measured at 1 hr post dose by liquid chromatography/tandem mass spectrometric analysis; assay type: ADME, organism-based; method in brief: as §2

Compound	EC50 [1] [µM]	EC90 [1] [µM]	remaining at 1 h, 1.5 µM [2] [%]	t1/2 (Liver [3]) [min]	remaining at 5 min, 1.5 µM [4] [%]	t1/2 (Liver [8]) [min]	BPR [9]	concentration at 1 h [10] [µM]	concentration at 1 h [11] [µM]	selectivity ratio [5]	EC50 (HepG2) [µM]	EC90 (HepG2) [µM]	selectivity ratio [6]	EC50 [7] [µM]	EC90 [7] [µM]
O=C(Nc1ccc2sc(-c3ccccc3)nc2c1)c1ccccc1	2.38	7.74	53	50											
CC(C)(CNC(=O)N1CCCCC1)c1nc(-c2ccccc2)cs1	1.3	2.4		< 5	0										
S=C(NCCc1nc(-c2ccccc2)cs1)c1ccccc1	1.44	2.63		< 5	0										
O=C(Nc1ccc2oc(-c3ccccc3)nc2c1)N1CCCCC1	2.8	9.3	77	11											
O=C(NCCc1nc(-c2ccccc2)cs1)N1CCCCC1							0.613								
O=C(NCCc1nc(-c2ccccc2)cs1)c1ccccc1							0.3								
CC(C)(Cc1csc(-c2ccccc2)n1)NC(=O)N1CCCCC1	7.84	9.9		< 5	0										

Second part, led by results:

EC50 [1] [µM]	EC90 [1] [µM]	remaining at 1 h, 1.5 µM [2] [%]	t1/2 (Liver [3]) [min]	remaining at 5 min, 1.5 µM [4] [%]	t1/2 (Liver [8]) [min]	BPR [9]	concentration at 1 h [10] [µM]	concentration at 1 h [11] [µM]	Compound	selectivity ratio [5]	EC50 (HepG2) [µM]	EC90 (HepG2) [µM]	selectivity ratio [6]	EC50 [7] [µM]	EC90 [7] [µM]
0.366	0.809	62	17						O=C(Nc1ccc2sc(-c3ccccc3)nc2c1)N1CCCCC1	> 137	> 50	> 50	> 137	> 50	> 50
0.108	0.168		< 5	14	5.1				O=C(NCCc1nc(-c2cccc(F)c2)cs1)N1CCCC(F)(F)C1	> 463	> 50	> 50	> 463	> 50	> 50
0.164	0.23		< 5	20	5.8				O=C(NCCc1nc(-c2cccc(F)c2)cs1)N1CCC(F)(F)CC1	> 305	> 50	> 50	> 305	> 50	> 50
0.0366	0.0575		< 5	5.5	5.6				O=C(NCCc1nc(-c2cccc(F)c2)cs1)N1CCC(F)CC1	> 1370	> 50	> 50	> 1370	> 50	> 50
0.325	0.817		18		30		4.24	3.4	O=C(Nc1ccc2sc(-c3ccccc3)nc2c1)N1CCCC1	> 154	> 50	> 50	> 154	> 50	> 50
0.0285	0.0557		< 5	18	10				O=C(NCCc1nc(-c2cccc(F)c2)cs1)N1CCCC(F)C1 (stereo not drawn)	> 1750	> 50	> 50	> 1750	> 50	> 50
0.934	1.66					7.92	21.7	2.81	O=C(Nc1ccc2sc(-c3ccc(F)c(F)c3)nc2c1)N1CCC(F)(F)C1	> 54	> 50	> 50	> 54	> 50	> 50
0.0243	0.0424		< 5	1.8	8.2	0.089	0.187	2	Cl.S=C(NCCc1nc(-c2ccccc2)cs1)N1CCCCC1	> 2060	> 50	> 50	> 2060	> 50	> 50
